In ChEMBL document CHEMBL4610127, “Novel Autotaxin Inhibitor for the Treatment of Idiopathic Pulmonary Fibrosis: A Clinical Candidate Discovered Using DNA-Encoded Chemistry” (J Med Chem, 2020):
pIC50: −log10 of the molar value. Activity calls are given as the source filed them. No cut-off for these calls is given here.

What was measured:
[1] = target: T1, Autotaxin (Homo sapiens, UniProt Q13822); test: Inhibition of C-terminal FLAG-tagged human autotaxin expressed in Freestyle 293 cells using synthetic substrate FS-3 by fluorescence based assay; type: cell-based
[2] = target: T1, Autotaxin; test: Inhibition of C-terminal FLAG-tagged human autotaxin expressed in Freestyle 293 cells assessed as reduction in choline release from LPC 16:0 pre-incubated for 10 mins before LPC addition and measured after 1 hr by choline oxidase/HRP coupled assay; type: cell-based
[3] = test system: Mus musculus; test: Anti-fibrotic activity in C57BL/6 mouse model of bleomycin-induced lung fibrosis assessed as reduction in hydroxyproline levels at 30 to 100 mg/kg, po BID for 21 days dosed 7 days after bleomycin treatment; type: functional, organism-based
How it was run: (§1)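 Mice received oral doses of 30, 100 or 300 mg/kg BID. Prophylactic arm started one day before bleomycin; therapeutic arm started seven days after. Mice were sacrificed 21 days post-bleomycin and lung hydroxyproline was measured per mouse. Group medians were compared with bleomycin + vehicle by p-value. Reference inhibitor control: 30 and 100 mg/kg BID.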

[4] = test system: Mus musculus; test: Anti-fibrotic activity in C57BL/6 mouse model of bleomycin-induced lung fibrosis assessed as reduction in hydroxyproline levels at 30 to 100 mg/kg, po BID dosed until day 21 starting one day prior to bleomycin treatment; type: functional, organism-based; how it was run: as §1

| Structure (SMILES) | pIC50 [2] | other results |
| --- | --- | --- |
| CNC(=O)CN1CN(c2ccccc2)C2(CCN(C(=O)[C@H](NC(=O)c3ccccc3)C3CCCCC3)CC2)C1=O |  | pIC50 [1]: 6.46 |
| Cc1cccc(C(=O)N[C@@H](C(=O)N2CCC3(CC2)C(=O)N(C)CN3c2ccccc2)C(C)C)c1 |  | pIC50 [1]: 8.70 |
| CNC(=O)CN1CN(c2ccccc2)C2(CCN(C(=O)[C@H](NC(=O)c3cccc(C)c3F)C3CCCCC3)CC2)C1=O | 7.07 | pIC50 [1]: 8.70 |
| Cc1cccc(C(=O)N[C@@H](C(=O)N2CCC3(CC2)C(=O)N(C)CN3c2ccccc2)C2CCOCC2)c1 | 6.21 |  |
| Cc1cccc(C(=O)N[C@@H](C(=O)N2CCC3(CC2)C(=O)N(C)C(=O)N3c2ccccc2)C(C)C)c1F | 6.17 |  |
| CN1C(=O)N(c2ccc3[nH]ncc3c2)C2(CCN(C(=O)CNC(=O)c3cc(C(F)(F)F)ccc3F)CC2)C1=O | 5.00 |  |
| CC(C)[C@@H](NC(=O)c1cc(C(F)(F)F)ccc1F)C(=O)N1CCC2(CC1)C(=O)N(C)CN2c1ccc2[nH]ncc2c1 | 7.87 |  |
| CC(C)[C@@H](NC(=O)c1cc(C(F)(F)F)ccc1Cl)C(=O)N1CCC2(CC1)C(=O)N(C)C(=O)N2c1ccc2[nH]ncc2c1 | 5.83 |  |
| CCc1nc2c(C)cc(N3CCN(CC(=O)N4CC(O)C4)CC3)cn2c1N(C)c1nc(-c2ccc(F)cc2)c(C#N)s1 |  | Activity [3]: Active; Activity [4]: Active |
| CN1C(=O)N(c2ccc3[nH]ncc3c2)C2(CCN(C(=O)[C@H](NC(=O)c3cc(C(F)(F)F)ccc3F)C3CCCC3)CC2)C1=O | 7.47 |  |
| CC(C)[C@@H](NC(=O)c1cccc(C(F)(F)F)c1)C(=O)N1CCC2(CC1)C(=O)N(C)C(=O)N2c1ccc2[nH]ncc2c1 | 6.47 |  |
| Cc1cccc(C(=O)N[C@H](C(=O)N2CCC3(CC2)C(=O)N(C)CN3c2ccccc2)C2CCOCC2)c1 | 5.00 |  |
| CC(C)[C@@H](NC(=O)c1cc(C(F)(F)F)ccc1F)C(=O)N1CCC2(CC1)C(=O)N(C)C(=O)N2c1cccc(Cl)c1 | 7.34 |  |
| CNC(=O)CN1CN(c2ccccc2)C2(CCN(C(=O)[C@H](NC(=O)c3cccc(Cl)c3)C3CCCCC3)CC2)C1=O |  | pIC50 [1]: 8.46 |
| CC(C)[C@@H](NC(=O)c1cccc(F)c1)C(=O)N1CCC2(CC1)C(=O)N(C)CN2c1ccccc1 |  | pIC50 [1]: 8.66 |
| CC(C)[C@@H](NC(=O)c1cc(C(F)(F)F)ccc1F)C(=O)N1CCC2(CC1)C(=O)N(C)C(=O)N2c1ccc(C(=O)O)cc1 | 7.51 |  |
| CC(C)[C@H](NC(=O)c1cc(C(F)(F)F)ccc1F)C(=O)N1CCC2(CC1)C(=O)N(C)C(=O)N2c1ccc2[nH]ncc2c1 | 5.00 |  |
| Cc1ccc(C(F)(F)F)cc1C(=O)N[C@@H](C(=O)N1CCC2(CC1)C(=O)N(C)C(=O)N2c1ccc2[nH]ncc2c1)C(C)C | 5.31 |  |
| CC(C)[C@@H](NC(=O)c1cc(C(F)(F)F)ccc1F)C(=O)N1CCC2(CC1)C(=O)N(C)C(=O)N2c1ccccc1 | 7.00 |  |
| Cc1cccc(C(=O)N[C@@H](C(=O)N2CCC3(CC2)C(=O)N(C)CN3C2CC2)C2CCCCC2)c1F | 6.09 |  |
| Cc1cccc(C(=O)N[C@@H](C(=O)N2CCC3(CC2)C(=O)N(C)CN3c2ccccn2)C2CCCCC2)c1 | 6.04 |  |
| Cc1ccc(N2C(=O)N(C)C(=O)C23CCN(C(=O)[C@H](NC(=O)c2cc(C(F)(F)F)ccc2F)C(C)C)CC3)cc1 | 7.42 |  |
| Cc1cccc(C(=O)N[C@@H](C(=O)N2CCC3(CC2)C(=O)N(C)CN3c2ccccc2)C2CCCCC2)c1F | 7.25 | pIC50 [1]: 8.80 |
